These results are taken from ChEMBL document CHEMBL1165965, “Synthesis and structure-activity relationships of 1,2,3,4-tetrahydropyrido[2,3-b]pyrazines as potent and selective inhibitors of the anaplastic lymphoma kinase” (Bioorg Med Chem, 2010).

Broadly, the inhibition is the percentage by which the read-out fell short of the control.

Assay [1] addresses T1, Tyrosine-protein kinase Mer (Homo sapiens) (UniProt Q12866).
T1 sequence (whole entry): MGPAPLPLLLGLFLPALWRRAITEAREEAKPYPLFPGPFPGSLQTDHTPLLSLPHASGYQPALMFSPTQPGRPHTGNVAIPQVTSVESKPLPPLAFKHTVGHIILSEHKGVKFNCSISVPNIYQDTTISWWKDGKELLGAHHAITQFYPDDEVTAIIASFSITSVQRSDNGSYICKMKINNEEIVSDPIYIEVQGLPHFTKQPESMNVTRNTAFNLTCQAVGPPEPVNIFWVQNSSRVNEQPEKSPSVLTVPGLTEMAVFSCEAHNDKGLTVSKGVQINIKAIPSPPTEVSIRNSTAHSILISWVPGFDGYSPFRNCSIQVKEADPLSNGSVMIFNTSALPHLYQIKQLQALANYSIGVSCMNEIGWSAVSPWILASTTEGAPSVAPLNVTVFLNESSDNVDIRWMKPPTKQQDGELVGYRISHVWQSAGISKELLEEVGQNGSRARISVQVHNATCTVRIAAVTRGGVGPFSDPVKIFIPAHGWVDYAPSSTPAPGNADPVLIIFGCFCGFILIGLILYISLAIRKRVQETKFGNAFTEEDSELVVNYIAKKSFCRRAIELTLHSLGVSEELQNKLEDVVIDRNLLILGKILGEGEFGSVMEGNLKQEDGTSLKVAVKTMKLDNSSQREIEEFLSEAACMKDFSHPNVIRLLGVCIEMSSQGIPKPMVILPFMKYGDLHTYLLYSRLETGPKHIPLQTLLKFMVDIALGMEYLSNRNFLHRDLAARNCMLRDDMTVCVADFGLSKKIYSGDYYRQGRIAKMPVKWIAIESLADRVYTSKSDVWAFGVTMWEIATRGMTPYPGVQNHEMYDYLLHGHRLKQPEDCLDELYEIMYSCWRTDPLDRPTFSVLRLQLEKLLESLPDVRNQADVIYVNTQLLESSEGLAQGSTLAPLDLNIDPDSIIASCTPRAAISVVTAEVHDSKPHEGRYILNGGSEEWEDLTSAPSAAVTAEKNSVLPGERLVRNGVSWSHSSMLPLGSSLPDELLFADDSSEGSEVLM
As to the kind of experiment: Inhibition of MERTK at 1 uM. Summed up: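 Kinase-panel screen using KINOMEscan technology, with 250–400 kinases per panel. Each compound was tested at a single concentration, and inhibition of each kinase was recorded. Selectivity was summarised as S(90), the fraction of kinases inhibited by more than 90%.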

Assay [2] concerns Phosphatidylinositol 4,5-bisphosphate 3-kinase catalytic subunit alpha isoform (Homo sapiens), P42336 [H1047L]. Description: Inhibition of PIK3CA H1047L mutant at 1 uM.
The target in assay [3] is Angiopoietin-1 receptor (Homo sapiens) (UniProt Q02763). As to the kind of experiment: Inhibition of TIE2 at 1 uM.
The target of assay [4] is Ribosomal protein S6 kinase alpha-1 (Homo sapiens) (UniProt Q15418). As to the kind of experiment: Inhibition of RPS6KA1 N-terminal domain1 at 1 uM.
Sequence of Ribosomal protein S6 kinase alpha-1 (Homo sapiens) (Q15418 whole entry, the tested form may be a part): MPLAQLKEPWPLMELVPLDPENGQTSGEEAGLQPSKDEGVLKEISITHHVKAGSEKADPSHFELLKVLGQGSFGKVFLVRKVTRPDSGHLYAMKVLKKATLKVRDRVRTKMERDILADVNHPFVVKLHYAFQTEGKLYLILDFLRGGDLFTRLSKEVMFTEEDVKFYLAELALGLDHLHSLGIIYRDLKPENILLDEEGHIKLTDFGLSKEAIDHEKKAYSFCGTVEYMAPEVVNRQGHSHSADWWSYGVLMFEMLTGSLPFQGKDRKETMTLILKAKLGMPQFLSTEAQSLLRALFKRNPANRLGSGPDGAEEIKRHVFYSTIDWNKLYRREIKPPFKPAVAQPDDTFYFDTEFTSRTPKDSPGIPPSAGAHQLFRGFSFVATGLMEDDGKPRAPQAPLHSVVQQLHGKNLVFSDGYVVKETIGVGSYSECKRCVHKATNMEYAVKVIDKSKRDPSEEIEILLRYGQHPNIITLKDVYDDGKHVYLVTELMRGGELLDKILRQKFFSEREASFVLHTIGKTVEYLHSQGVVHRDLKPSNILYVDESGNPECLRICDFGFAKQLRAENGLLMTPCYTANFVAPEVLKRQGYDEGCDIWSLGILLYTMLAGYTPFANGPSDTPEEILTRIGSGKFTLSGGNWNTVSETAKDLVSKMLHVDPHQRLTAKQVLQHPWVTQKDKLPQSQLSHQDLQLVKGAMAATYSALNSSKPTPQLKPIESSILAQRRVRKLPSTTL
In assay [5] the target is Calcium/calmodulin-dependent protein kinase kinase 2 (Homo sapiens) (UniProt Q96RR4). Description: Inhibition of CAMKK2 at 1 uM. The procedure, abridged: (§1)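 Ambit KINOMEscan screen at a single concentration across a 250–400 kinase panel, recorded as percent inhibition. Selectivity was expressed as S(90), the fraction of kinases inhibited >90%.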
Sequence of Calcium/calmodulin-dependent protein kinase kinase 2 (Homo sapiens) (Q96RR4 2-588 limits assumed): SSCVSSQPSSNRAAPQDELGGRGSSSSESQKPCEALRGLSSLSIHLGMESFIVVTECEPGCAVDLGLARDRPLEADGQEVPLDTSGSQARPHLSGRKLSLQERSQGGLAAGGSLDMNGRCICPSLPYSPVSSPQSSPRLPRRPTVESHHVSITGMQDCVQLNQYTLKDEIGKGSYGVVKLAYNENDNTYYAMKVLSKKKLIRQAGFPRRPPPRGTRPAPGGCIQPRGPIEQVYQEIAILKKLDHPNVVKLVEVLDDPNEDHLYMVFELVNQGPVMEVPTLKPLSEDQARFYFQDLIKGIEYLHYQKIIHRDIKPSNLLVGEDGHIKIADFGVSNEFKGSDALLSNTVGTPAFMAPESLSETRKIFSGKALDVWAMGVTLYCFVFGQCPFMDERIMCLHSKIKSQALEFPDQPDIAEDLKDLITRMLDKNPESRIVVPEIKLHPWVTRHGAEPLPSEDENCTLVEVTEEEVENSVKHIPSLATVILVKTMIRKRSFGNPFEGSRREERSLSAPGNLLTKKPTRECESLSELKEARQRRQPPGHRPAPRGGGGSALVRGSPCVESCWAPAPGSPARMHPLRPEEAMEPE
Assay [6] deals with RAC-gamma serine/threonine-protein kinase (Homo sapiens) (UniProt Q9Y243). Description: Inhibition of AKT3 at 1 uM. The procedure, abridged: as §1
Sequence of RAC-gamma serine/threonine-protein kinase (Homo sapiens) (Q9Y243 whole entry): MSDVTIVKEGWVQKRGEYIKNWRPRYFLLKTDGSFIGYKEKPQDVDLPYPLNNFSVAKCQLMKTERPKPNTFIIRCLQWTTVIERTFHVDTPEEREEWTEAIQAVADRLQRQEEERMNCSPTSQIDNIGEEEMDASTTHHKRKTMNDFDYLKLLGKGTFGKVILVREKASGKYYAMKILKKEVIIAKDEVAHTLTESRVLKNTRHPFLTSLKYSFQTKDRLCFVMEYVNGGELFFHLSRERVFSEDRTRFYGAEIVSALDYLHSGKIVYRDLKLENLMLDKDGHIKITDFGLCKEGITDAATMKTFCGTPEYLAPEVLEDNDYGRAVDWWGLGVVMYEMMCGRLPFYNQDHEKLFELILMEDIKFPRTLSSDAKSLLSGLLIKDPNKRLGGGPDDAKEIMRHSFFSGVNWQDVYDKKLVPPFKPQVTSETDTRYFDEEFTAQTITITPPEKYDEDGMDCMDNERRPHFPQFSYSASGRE
Assay [7] addresses Mitogen-activated protein kinase kinase kinase 20 (Homo sapiens) (UniProt Q9NYL2). As to the kind of experiment: Inhibition of ZAK at 1 uM.
Assay [8] concerns the target Serine/threonine-protein kinase 25 (Homo sapiens) (UniProt O00506). As to the kind of experiment: Inhibition of YSK1 at 1 uM.
Assay [9] has as its target Protein-tyrosine kinase 6 (Homo sapiens) (UniProt Q13882). Description: Inhibition of BRK at 1 uM. Summed up:
as §1

Assay [10] deals with Epidermal growth factor receptor (Homo sapiens), P00533 [L858R,T790M]. Description: Inhibition of EGFR L858R, T790M mutant at 1 uM. The assay is classed as protein assay.
Sequence of Epidermal growth factor receptor (Homo sapiens), P00533 [L858R,T790M] (P00533 whole entry T790M/L858R, looked up): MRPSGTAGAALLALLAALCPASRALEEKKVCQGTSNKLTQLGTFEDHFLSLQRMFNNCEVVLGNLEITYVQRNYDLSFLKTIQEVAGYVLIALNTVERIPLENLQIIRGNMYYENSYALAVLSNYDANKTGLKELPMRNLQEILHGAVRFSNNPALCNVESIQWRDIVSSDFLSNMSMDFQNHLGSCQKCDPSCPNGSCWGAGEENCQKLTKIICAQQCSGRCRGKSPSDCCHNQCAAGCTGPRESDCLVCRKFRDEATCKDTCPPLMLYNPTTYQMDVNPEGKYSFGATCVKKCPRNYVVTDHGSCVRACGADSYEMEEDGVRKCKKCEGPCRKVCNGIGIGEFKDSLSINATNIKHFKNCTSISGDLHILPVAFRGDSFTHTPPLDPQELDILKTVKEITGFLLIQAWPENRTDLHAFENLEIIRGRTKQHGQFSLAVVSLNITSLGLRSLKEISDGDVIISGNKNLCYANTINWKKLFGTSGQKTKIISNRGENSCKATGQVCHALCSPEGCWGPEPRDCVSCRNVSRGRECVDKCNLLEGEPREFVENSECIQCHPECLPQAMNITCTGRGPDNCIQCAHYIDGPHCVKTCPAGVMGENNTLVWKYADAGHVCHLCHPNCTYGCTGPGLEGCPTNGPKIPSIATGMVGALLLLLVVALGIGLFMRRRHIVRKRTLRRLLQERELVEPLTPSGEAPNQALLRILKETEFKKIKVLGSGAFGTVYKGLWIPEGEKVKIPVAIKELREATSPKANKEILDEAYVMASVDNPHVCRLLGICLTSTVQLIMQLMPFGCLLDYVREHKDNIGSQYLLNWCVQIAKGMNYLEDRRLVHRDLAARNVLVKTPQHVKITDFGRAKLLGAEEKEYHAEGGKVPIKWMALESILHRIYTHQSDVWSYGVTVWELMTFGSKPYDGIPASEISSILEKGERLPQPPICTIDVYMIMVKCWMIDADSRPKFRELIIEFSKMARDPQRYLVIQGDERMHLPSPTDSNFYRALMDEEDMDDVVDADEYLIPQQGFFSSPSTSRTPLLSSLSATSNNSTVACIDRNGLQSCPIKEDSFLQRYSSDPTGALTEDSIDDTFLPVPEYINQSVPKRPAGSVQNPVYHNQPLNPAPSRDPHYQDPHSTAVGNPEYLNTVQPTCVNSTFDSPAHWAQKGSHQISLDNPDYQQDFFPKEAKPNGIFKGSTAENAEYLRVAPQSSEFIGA
Assay [11] has as its target T2, Activin receptor type-1B (Homo sapiens) (UniProt P36896).
T2 sequence (whole entry): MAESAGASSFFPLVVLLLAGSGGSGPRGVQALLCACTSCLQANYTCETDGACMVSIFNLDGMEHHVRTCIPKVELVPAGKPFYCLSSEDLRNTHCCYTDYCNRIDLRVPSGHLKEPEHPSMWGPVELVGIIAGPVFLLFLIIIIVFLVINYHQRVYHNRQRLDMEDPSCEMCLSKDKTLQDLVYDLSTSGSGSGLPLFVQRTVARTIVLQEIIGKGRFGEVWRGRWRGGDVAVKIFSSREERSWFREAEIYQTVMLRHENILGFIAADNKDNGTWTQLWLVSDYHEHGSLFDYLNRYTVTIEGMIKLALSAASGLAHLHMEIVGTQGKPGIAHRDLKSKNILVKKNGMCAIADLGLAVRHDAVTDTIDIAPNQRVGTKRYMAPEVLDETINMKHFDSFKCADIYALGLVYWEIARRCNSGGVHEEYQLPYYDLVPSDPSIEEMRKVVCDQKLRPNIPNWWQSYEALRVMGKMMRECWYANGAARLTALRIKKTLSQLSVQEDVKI
As to the kind of experiment: Inhibition of ACVR1B at 1 uM. The procedure, abridged:
as §1

For assay [12], the target named is Non-receptor tyrosine-protein kinase TYK2 (Homo sapiens) (UniProt P29597). As to the kind of experiment: Inhibition of TYK2 JH2 pseudokinase domain at 1 uM.
Sequence of Non-receptor tyrosine-protein kinase TYK2 (Homo sapiens) (P29597 whole entry, the tested form may be a part): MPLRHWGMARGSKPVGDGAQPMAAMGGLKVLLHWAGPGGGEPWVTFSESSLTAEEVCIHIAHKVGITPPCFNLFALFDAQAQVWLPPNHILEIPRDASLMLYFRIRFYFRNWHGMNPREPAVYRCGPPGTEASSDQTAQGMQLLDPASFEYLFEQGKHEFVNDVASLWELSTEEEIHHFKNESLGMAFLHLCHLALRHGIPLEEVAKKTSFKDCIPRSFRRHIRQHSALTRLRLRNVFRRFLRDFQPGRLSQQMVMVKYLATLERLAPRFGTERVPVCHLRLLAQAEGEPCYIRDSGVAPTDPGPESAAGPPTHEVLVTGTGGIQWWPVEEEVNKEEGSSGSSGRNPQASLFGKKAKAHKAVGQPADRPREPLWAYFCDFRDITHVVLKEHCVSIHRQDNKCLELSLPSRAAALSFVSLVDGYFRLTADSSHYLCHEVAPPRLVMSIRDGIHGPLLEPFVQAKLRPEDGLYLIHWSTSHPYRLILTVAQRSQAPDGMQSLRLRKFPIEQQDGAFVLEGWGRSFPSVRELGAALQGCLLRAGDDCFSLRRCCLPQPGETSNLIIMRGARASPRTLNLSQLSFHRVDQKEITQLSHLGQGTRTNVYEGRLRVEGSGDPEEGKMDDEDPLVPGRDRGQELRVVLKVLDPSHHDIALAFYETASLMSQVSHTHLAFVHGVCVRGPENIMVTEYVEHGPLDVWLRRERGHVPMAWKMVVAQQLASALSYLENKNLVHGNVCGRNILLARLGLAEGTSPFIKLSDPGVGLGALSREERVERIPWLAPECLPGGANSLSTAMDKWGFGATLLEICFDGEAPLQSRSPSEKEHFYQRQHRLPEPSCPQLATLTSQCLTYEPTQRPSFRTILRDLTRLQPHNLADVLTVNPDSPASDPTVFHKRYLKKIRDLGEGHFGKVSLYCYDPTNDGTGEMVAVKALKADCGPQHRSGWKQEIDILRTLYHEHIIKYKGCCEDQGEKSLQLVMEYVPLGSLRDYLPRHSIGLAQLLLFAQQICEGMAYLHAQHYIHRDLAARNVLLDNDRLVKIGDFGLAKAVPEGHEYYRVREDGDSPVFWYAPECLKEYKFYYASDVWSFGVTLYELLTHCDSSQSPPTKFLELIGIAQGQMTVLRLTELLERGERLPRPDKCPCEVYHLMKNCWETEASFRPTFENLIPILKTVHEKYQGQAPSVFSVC
The target in assay [13] is T3, Mitogen-activated protein kinase kinase kinase 3 (Homo sapiens) (UniProt Q99759).
T3 sequence (whole entry): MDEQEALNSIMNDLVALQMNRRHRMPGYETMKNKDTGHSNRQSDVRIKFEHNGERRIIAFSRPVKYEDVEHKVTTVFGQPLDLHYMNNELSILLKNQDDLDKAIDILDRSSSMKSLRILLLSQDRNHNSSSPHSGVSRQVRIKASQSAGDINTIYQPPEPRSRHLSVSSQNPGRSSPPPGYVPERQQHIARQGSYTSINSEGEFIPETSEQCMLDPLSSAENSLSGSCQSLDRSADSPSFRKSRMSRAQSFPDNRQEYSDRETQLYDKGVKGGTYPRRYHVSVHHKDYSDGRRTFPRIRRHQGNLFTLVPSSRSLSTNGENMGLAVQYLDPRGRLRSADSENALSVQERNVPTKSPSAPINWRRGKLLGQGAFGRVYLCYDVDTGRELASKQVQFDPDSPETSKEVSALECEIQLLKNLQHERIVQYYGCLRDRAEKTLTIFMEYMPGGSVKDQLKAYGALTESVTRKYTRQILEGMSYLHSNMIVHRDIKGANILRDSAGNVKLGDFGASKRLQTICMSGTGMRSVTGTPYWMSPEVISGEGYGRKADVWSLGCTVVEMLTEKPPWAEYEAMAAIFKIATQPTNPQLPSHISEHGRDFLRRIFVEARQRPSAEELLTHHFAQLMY
As to the kind of experiment: Inhibition of MAP3K3 at 1 uM.

Sequence of Mitogen-activated protein kinase kinase kinase 20 (Homo sapiens) (Q9NYL2 2-800 limits assumed): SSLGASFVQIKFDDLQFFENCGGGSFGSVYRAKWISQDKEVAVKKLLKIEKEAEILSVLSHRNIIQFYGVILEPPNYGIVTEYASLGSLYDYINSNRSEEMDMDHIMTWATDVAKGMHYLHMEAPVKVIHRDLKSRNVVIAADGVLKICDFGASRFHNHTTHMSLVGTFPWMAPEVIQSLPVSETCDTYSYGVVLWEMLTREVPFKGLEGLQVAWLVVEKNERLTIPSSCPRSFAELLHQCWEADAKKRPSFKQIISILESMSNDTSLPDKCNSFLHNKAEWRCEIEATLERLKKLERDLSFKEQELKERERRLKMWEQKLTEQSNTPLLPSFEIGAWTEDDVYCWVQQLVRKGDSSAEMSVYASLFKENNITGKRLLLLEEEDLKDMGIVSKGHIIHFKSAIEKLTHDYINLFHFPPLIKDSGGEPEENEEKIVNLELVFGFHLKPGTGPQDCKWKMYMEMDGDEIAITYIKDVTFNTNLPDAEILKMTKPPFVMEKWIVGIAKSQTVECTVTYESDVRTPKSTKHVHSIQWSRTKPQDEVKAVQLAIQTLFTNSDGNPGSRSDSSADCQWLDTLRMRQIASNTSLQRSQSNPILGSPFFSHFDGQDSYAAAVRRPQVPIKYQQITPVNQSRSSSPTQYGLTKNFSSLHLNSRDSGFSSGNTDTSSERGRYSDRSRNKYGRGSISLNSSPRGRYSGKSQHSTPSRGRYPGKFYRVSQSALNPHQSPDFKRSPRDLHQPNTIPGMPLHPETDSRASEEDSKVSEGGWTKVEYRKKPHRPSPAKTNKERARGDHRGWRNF

`FC(F)(F)c1ccc(Cl)cc1CN1CCNc2ncc(-c3ccnc(N4CCNCC4)c3)cc21`: the inhibition in [1], in [2], in assay [3], in assay [4], in [5] and in assay [6] was less than 50% in each case. For the same compound, the inhibition in [7], in assay [8], in assay [9], in [10], in assay [11] and in assay [12] was less than 50% each time. The same compound returned an inhibition in [13] of 88%.

In the case of `CN1CCN(c2ccc(-c3cnc4c(c3)N(Cc3cc(Cl)ccc3Cl)CCN4)cn2)CC1`, the inhibition in assay [1], in assay [2], in assay [3], in assay [4], in [5] and in [6] was less than 50% in each case. For the same compound, the inhibition in [7], in [8], in assay [9], in [10], in assay [11] and in assay [12] was less than 50% in each case. Also, the inhibition in assay [13] is less than 50%.

Turning to `COC1CCN(C(=O)c2ccc(-c3cnc4c(c3)N(Cc3cc(Cl)ccc3C(F)(F)F)CCN4)cc2)CC1`, the inhibition in [1], in assay [3], in [4], in [5], in assay [6] and in [9] was less than 50% throughout. Further, the inhibition in assay [11] was less than 50%.

Turning to `O=C(c1ccc(-c2cnc3c(c2)N(Cc2cc(Cl)ccc2C(F)(F)F)CCN3)cc1)N1CCCCC1`, the inhibition in [1], in [3], in assay [4], in [5], in assay [6] and in [9] was less than 50% each time. For the same compound, in [11], the inhibition is less than 50%.

For `O=C(O)c1ccc(-c2cnc3c(c2)N(Cc2cc(Cl)ccc2C(F)(F)F)CCN3)cc1`, the inhibition in assay [1], in assay [3], in [4], in [5], in [6] and in assay [9] was less than 50% throughout. In assay [11], this compound yielded an inhibition of less than 50%.

On to `CN1CCN(c2ccc(-c3cnc4c(c3)N(Cc3cc(F)ccc3F)CCN4)cn2)CC1`, for which the inhibition in assay [1], in assay [2], in assay [3], in assay [4], in assay [5] and in assay [6] was less than 50% in each case. Also, the inhibition in [7], in assay [8], in assay [9], in assay [10], in assay [11] and in assay [12] was less than 50% throughout. The inhibition in [13] is less than 50%.

Turning to `O=C(c1ccc(-c2cnc3c(c2)N(Cc2cc(Cl)ccc2C(F)(F)F)CCN3)cc1)N1CCC(N2CCCC2)CC1`, the inhibition in [1], in [3], in [4], in assay [5], in assay [6] and in assay [9] was less than 50% each time. Also, in assay [11], the inhibition is less than 50%.

`CN1CCN(c2ccc(-c3cnc4c(c3)N(Cc3c(F)ccc(F)c3Cl)CCN4)cn2)CC1`: the inhibition in assay [1], in [2], in [3], in assay [4], in assay [5] and in assay [6] was less than 50% throughout. The inhibition in assay [7], in [8], in assay [9], in assay [10], in assay [11] and in assay [12] was less than 50% each time. The inhibition in [13] is less than 50%.

As to `CC(=O)N1CCN(c2cc(-c3cnc4c(c3)N(Cc3cc(Cl)ccc3C(F)(F)F)CCN4)ccn2)CC1`, the inhibition in assay [1], in assay [2], in assay [3], in [4], in assay [5] and in assay [6] was less than 50% each time. Besides, the inhibition in [7], in [8], in assay [9], in assay [10], in assay [11] and in [12] was less than 50% in each case. The compound also showed an inhibition in assay [13] of less than 50%.

For the compound `CN1CCN(c2ccc(-c3cnc4c(c3)N(Cc3cc(Cl)ccc3C(F)(F)F)CCN4)cn2)CC1`, the inhibition in assay [1], in assay [2], in [3], in [4], in [5] and in assay [6] was less than 50% in each case. The inhibition in [7], in [8], in assay [9], in assay [10], in assay [11] and in assay [12] was less than 50% throughout. The compound also gave an inhibition in [13] of less than 50%.
